Activity calls are given as the source filed them. The calls are words filed in the database; no cut-off is given here.

These results are taken from ChEMBL document CHEMBL1681691, “Synthesis and biological activity of amino acid conjugates of abscisic acid” (Bioorg Med Chem, 2011).

Series [1] relates to Arabidopsis thaliana. Nature of the series: Inhibition of seed germination in Arabidopsis thaliana at 10 uM after 24 hrs. Format: functional. In outline:
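Arabidopsis Col-0 seeds, 25 per test, sterilized in 70% EtOH for 30 min then EtOH for 1 min. Seeds were soaked in 250 µl test solution and chilled 3 days at 5 °C in the dark, then germinated on filter paper under continuous light for 24 h at 22 °C. Scored as % with emerged radicle; run twice. Single-concentration test at 10 µM.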

The nature of series [2]: Chemical stability of the compound at 25 degC after 7 days. As to conditions: 168 h. The series is classed as physicochemical. In outline:
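Compound at 100 µM in 2 ml aqueous solution, prepared as for the rice growth assay, held in a capped glass tube at 25 °C under continuous light for 7 days, then analysed by reverse-phase HPLC.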

In series [3] the target is T1, IAA-amino acid hydrolase ILR1-like 4 (Arabidopsis thaliana) (UniProt O04373).
T1 sequence (whole entry): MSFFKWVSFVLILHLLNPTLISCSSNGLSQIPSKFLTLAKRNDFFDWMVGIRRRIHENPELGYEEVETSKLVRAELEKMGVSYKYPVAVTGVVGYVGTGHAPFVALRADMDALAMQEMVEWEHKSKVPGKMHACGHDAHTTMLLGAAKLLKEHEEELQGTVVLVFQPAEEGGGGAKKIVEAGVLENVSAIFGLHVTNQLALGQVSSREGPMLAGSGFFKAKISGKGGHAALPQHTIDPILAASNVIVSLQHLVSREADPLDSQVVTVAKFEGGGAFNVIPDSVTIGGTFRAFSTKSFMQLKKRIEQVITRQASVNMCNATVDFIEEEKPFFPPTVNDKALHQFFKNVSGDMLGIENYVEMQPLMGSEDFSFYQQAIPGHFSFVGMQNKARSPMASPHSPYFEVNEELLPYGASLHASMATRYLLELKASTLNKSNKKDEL
Nature of the series: Activity at GST-tagged IAR3 of Arabidopsis thaliana assessed as ABA release per mg of protein after 5 hrs by HPLC. The method, boiled down: (§1)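 Recombinant Arabidopsis GST-IAR3 expressed in E. coli BL21(DE3) (IPTG 50 µM, overnight at 18 °C) and purified on glutathione-agarose. Substrate at 1 mM was preincubated 5 min at 30 °C in 50 mM Tris-HCl pH 8.0 with 1 mM DTT and 1 mM MnCl2. Reaction started with 15 ng/µl enzyme at 30 °C, sampled up to 5 h (some substrates 7 or 24 h), quenched in MeOH/1% AcOH, cleaned on cartridge, HPLC at 254 nm.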

Series [4] has as its system Oryza sativa. Nature of the series: Inhibition of seedling elongation in Oryza sativa after 7 days.
The subject of series [5] is Oryza sativa. The experiment in a line: Inhibition of seedling elongation in Oryza sativa at 100 uM after 7 days.
Series [6] has as its target T1, IAA-amino acid hydrolase ILR1-like 4 (Arabidopsis thaliana). The experiment in a line: Activity at GST-tagged IAR3 of Arabidopsis thaliana assessed as ABA release per mg of protein after 7 hrs by HPLC. In outline:
as §1

Series [7] has as its system Oryza sativa. Nature of the series: Metabolic stability in Oryza sativa seedling assessed as ABA-d6 release per mg of protein after 4 days by LC-MS. The series is classed as ADME, organism-based. As to conditions: in vivo, 96 h.
Series [8] concerns Lactuca sativa. Nature of the series: Inhibition of seed germination in Lactuca sativa at 100 uM after 24 hrs. The series is classed as functional.
Series [9] has as its system Spinacia oleracea. Nature of the series: Inhibition of seed germination in Spinacia oleracea at 100 uM after 24 hrs. The series is classed as functional. In outline: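 Spinach cv. Jiromaru seeds sterilized with EtOH for 5 min and rinsed in running tap water for 2 h. Placed on filter paper wetted with 2 ml test solution in a Petri dish, held 2 days at 5 °C, then germinated 24 h at 22 °C under continuous light. Single-concentration test at 100 µM.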

Series [10] relates to Arabidopsis thaliana. The experiment in a line: Inhibition of seed germination in Arabidopsis thaliana after 24 hrs. The series is classed as functional, organism-based.
Series [11] relates to Lactuca sativa. Nature of the series: Inhibition of seed germination in Lactuca sativa after 24 hrs. The series is classed as functional, organism-based.
Series [12] relates to Spinacia oleracea. The experiment in a line: Inhibition of seed germination in Spinacia oleracea at 100 uM after 24 hrs.
For series [13], the target named is T1, IAA-amino acid hydrolase ILR1-like 4 (Arabidopsis thaliana). Nature of the series: Activity at GST-tagged IAR3 of Arabidopsis thaliana assessed as IAA release per mg of protein after 5 hrs by HPLC. In outline: as §1

With `CC1=CC(=O)CC(C)(C)[C@@]1(O)/C=C/C(C)=C\C(=O)N[C@@H](C)C(=O)O`, the inhibition entry with Arabidopsis thaliana [1] was “Active”. Moreover, the Stability entry in [2] was “Stable”. For the same compound, in series [3], the Activity was found to be 310 nmol/h/mg. For the same compound, half-maximal inhibition with Oryza sativa [4] (IC50) was put at 7 µM. In the series on Oryza sativa [5], this compound displayed an inhibition at 100 µM of over 80%.
For `CSCC[C@H](NC(=O)/C=C(C)\C=C\[C@@]1(O)C(C)=CC(=O)CC1(C)C)C(=O)O`, in series [6], the Activity turned out to be 22 nmol/h/mg. Also, in the series on Oryza sativa [4], the IC50 turned out to be 16 µM. In addition, the inhibition at 100 µM in the series on Oryza sativa [5] is over 80%.
With `[2H]C([2H])([2H])C1(C([2H])([2H])[2H])CC(=O)C=C(C)[C@]1(O)/C=C/C(C)=C\C(=O)N[C@H](C)C(=O)O`, the Stability result with Oryza sativa [7] is “Stable”.
For the compound `CC1=CC(=O)CC(C)(C)[C@@]1(O)/C=C/C(C)=C\C(=O)N[C@@H](CO)C(=O)O`, 13 µM corresponded to half-maximal inhibition in the series with Oryza sativa [4] (IC50). In addition, in the series with Oryza sativa [5], the inhibition at 100 µM was over 80%.
`[2H]C([2H])([2H])C1(C([2H])([2H])[2H])CC(=O)C=C(C)[C@]1(O)/C=C/C(C)=C\C(=O)N[C@@H](C)C(=O)O`: in the series with Oryza sativa [7], the Stability entry is “Unstable”.
Regarding `CC1=CC(=O)CC(C)(C)[C@@]1(O)/C=C/C(C)=C\C(=O)N[C@@H](CC(=O)O)C(=O)O`, the IC50 with Oryza sativa [4] was 6.4 µM. For the same compound, the inhibition at 100 µM in the series on Oryza sativa [5] was over 80%.
In the series with Arabidopsis thaliana [1], `CC1=CC(=O)CC(C)(C)[C@@]1(O)/C=C/C(C)=C\C(=O)O` [(+)-ABSCISIC ACID] registered an inhibition at 10 µM of 100%. Moreover, the inhibition at 100 µM in the series with Lactuca sativa [8], with Spinacia oleracea [9] and in the series on Oryza sativa [5] was 100% throughout. Also, the half-maximal inhibitory concentration (IC50) in the series on Arabidopsis thaliana [10] is 200 nM; in the series with Lactuca sativa [11], 5.7 µM; in the series on Oryza sativa [4] it was 2.1 µM.
As for `CC1=CC(=O)CC(C)(C)[C@@]1(O)/C=C/C(C)=C\C(=O)N[C@@H](CCC(N)=O)C(=O)O`, in the series on Oryza sativa [4], the IC50 was found to be 8.3 µM. Besides, in the series on Oryza sativa [5], the inhibition at 100 µM was over 80%. Also, in the series on Spinacia oleracea [12], the inhibition entry was “Active”.
Consider `C[C@H](NC(=O)Cc1c[nH]c2ccccc12)C(=O)O`, for which the Activity in [13] amounted to 2100 nmol/h/mg.
Regarding `CC1=CC(=O)CC(C)(C)[C@@]1(O)/C=C/C(C)=C\C(=O)NCC(=O)O`, the Activity in series [3] amounted to 230 nmol/h/mg. The same compound yielded an IC50 with Oryza sativa [4] of 5.7 µM. For the same compound, the inhibition at 100 µM with Oryza sativa [5] was over 80%.
For the compound `CC1=CC(=O)CC(C)(C)[C@@]1(O)/C=C/C(C)=C\C(=O)N[C@@H](CC(N)=O)C(=O)O`, in [6], the Activity stood at 19 nmol/h/mg. This compound returned an IC50 in the series with Oryza sativa [4] of 9.3 µM. Besides, in the series with Oryza sativa [5], the inhibition at 100 µM is over 80%.
Regarding `CC1=CC(=O)CC(C)(C)[C@@]1(O)/C=C/C(C)=C\C(=O)N[C@@H](CCC(=O)O)C(=O)O`, the inhibition entry in the series on Spinacia oleracea [12] was “Active”.

By inhibition is commonly meant the drop in the measured response relative to a control, in per cent. Broadly, the IC50 is the concentration that inhibits the measured activity by half. A high value points to lower potency.
